# A selection: hits, their analogues and other compounds. The true share with any hit is near 2%.
# Granule exo inh – lytic granule exocytosis inhibition | TALL-104 LAMP-1 surface exposure, flow cytometry; cells stimulated with thapsigargin and PMA | inhibition, % at 10 µM | 0.66% of 360,000 active | AID 651702;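 active = inhibition above about 55%, limit read from the data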
# DAGLB inhibitor – blocks human DAGLB lipase activity. Q8NCG7. HEK293T DAGLB membrane lysate, EnzChek fluorogenic substrate. inhibition, % at 5.17 µM. 0.059% of 340,000 active; in the data active = inhibition above about 34%;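 note: 0% = enzyme with vehicle and 100% = wells lacking enzyme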
# VLA-4 inh – inhibition in a human VLA-4 binding assay | VLA-4 expressing cells, ligand binding flow cytometry | inhibition, % (about 7 µM as worked out from the volumes in the protocol) | 0.2% of 330,000 active | AID 2557; in the data active = inhibition above about 50%
# ABCB6 inh 2 – inhibitors of human ABC transporter ABCB6; Q9NP58; K562-ABCB6 porphyrin accumulation, flow cytometry, 1 h; hits give low values; fluorescence ratio to DMSO, % at 10 µM; 0.19% of 360,000 active; AID 602162;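 active = fluorescence ratio to DMSO below 75%, the collection mean minus 3 SD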;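 note: signal is porphyrin accumulated inside mitochondria; 100% equals median channel fluorescence of DMSO control wells; lower ratio means ABCB6 inhibition with less porphyrin fluorescence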
# MT1-MMP act inh – inhibitors of human MT1-MMP activation | P50281 | HT1080 RFP-PRO-GFP cells, GFP/RFP ratio fluorescence, overnight; percent of plate control window, DMSO zero | GFP/RFP ratio change, % at 20 µM | 0.061% of 360,000 active;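 active = GFP/RFP ratio change of at least 30% with cell ATP level not reduced by more than half and red fluorescence within 50% of control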
#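 Assay system – RFP-PRO-GFP reporter HT1080 cells · Compound dosing – single dose of 20 µM compound, 1% DMSO final · Incubation – overnight compound exposure at 37 °C · Measure – GFP/RFP fluorescence ratio · Benchmarks – DMSO wells and RFP-L50D-GFP cells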
# FGF22 binding – FGF22 (human) thermal shift binding; 1.5% of 340,000 active; Q9HCT0; activity (Tm shift, normalised), % at 9.99 µM; recombinant FGF22 thermal shift, SYPRO orange fluorescence; percent of sucrose octasulfate shift, DMSO zero;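 active = mean Tm shift, scaled 0 neutral to 100 positive control, at about 1.3% or above, every replicate too, limit read from the data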
# Numbers without * were called inactive; i = inactive; . = no result given.
SMILES,Granule exo inh,DAGLB inhibitor,VLA-4 inh,ABCB6 inh 2,MT1-MMP act inh,FGF22 binding
C[C@]12CCC(=O)C=C1CC[C@@H]1[C@@H]2[C@@H](O)C[C@]2(C=O)[C@@H](C(=O)CO)CC[C@@H]12,1,2,9,98,4,0
Fc1ccc(N2CCN(Cc3ccccn3)CC2)cc1,-4,0,-7,101,3,44*
CC(=O)Nc1ccc(S(=O)(=O)N2CCN(Cc3ccccc3[N+](=O)[O-])CC2)cc1,-2,1,-9,103,-3,44*
c1cncc(-c2ccnc3ncnn23)c1,-5,1,4,99,0,43*
Cc1ccc(S(=O)(=O)N(C)C[C@H]2OCCCC[C@H](C)Oc3ccc(NC(=O)Nc4ccc5c(c4)OCO5)cc3C(=O)N([C@@H](C)CO)C[C@H]2C)cc1,.,.,.,.,.,0
COC(=O)[C@]1(C)N[C@H](CN(C)C(=O)c2ccc(C(C)(C)C)cc2)[C@@H]2C(=O)N(Cc3ccccc3)C(=O)[C@@H]21,-1,-2,46,99,-1,43*
Cc1ccc(S(=O)(=O)N(C)C[C@@H]2Oc3c(NS(=O)(=O)c4ccc(F)cc4)cccc3C(=O)N([C@@H](C)CO)C[C@@H]2C)cc1,.,.,.,.,.,0
Cc1nn(C)c(C(=O)Sc2cccc(Cl)c2)c1[N+](=O)[O-],64*,1,3,94,-2,0
CN1C(=O)c2cc(NC(=O)c3cccs3)ccc2OC[C@H]2O[C@H](CC(=O)NCC(F)(F)F)CC[C@H]21,.,.,.,.,.,0
Cc1ccc(/C=N\NC(=O)COc2ccc(C)cc2[N+](=O)[O-])cc1,14,-3,0,103,1,43*
O=C(CSc1ncnc2ccccc12)Nc1cc(S(=O)(=O)N2CCCCC2)ccc1Cl,-6,-1,-6,97,-14,.
CCn1nccc1C(=O)Nc1ccccc1OC,6,0,17,99,1,0
O=S(=O)(c1ccccc1)N1CC2(C1)[C@H](c1ccccc1)[C@H](CO)N2CC1CCCC1,.,.,.,.,.,0
CCOc1cccc(C(=O)Nc2cccc(C(C)=O)c2)c1,-3,0,19,84,7,.
COc1ccc(CCNc2oc(COc3ccccc3Cl)nc2C#N)cc1OC,2,1,9,97,-1,0
O=C(O)c1cccc2c1C(=O)c1ccccc1-2,-1,-2,0,92,0,0
CCn1nc(C(=O)OCC(=O)N(CC(C)C)c2c(N)n(Cc3ccccc3)c(=O)[nH]c2=O)c2ccccc2c1=O,2,-3,4,96,0,9.2*
CCC1(c2ccc(F)cc2)NC(=O)N(CC(=O)Nc2cc(S(=O)(=O)N(C)C)ccc2Cl)C1=O (centres undefined),-5,0,8,100,-2,44*
O=C(NCCc1ccccc1)[C@@H]1[C@@H](CO)[C@@H]2Cn3c(ccc(-c4ccccc4)c3=O)[C@H]1N2,.,.,.,.,.,0
C=CCN1C(=O)/C(=C\C=C2\N(C)c3ccccc3C2(C)C)SC1=S,0,-6,i,i,-8,44*
N#C/C(=C\c1ccc([N+](=O)[O-])o1)C(=O)Nc1ccc(F)cc1,86*,8,-229,147,-26,0
C[C@@H]1CN([C@H](C)CO)C(=O)Cc2cc(NC(=O)Nc3ccccc3)ccc2O[C@@H]1CN(C)C(=O)NC1CCCCC1,.,.,.,.,.,0
Cc1sc2nc(CN3CCCC3)nc(N3CCN(C(=O)c4ccco4)CC3)c2c1C,3,-1,-1,97,-4,44*
O=C(NCCSc1c[nH]c2ccccc12)c1ccc(Br)o1,3,-3,9,100,5,0
c1csc(CNc2ncnc3ccc(-c4ccc5c(c4)OCO5)cc23)c1,-4,-6,2,95,2,44*
CO/N=C\CC(=O)Nc1ccc(Cl)cc1Cl,1,0,-4,101,-1,43*
N#C[C@H]1[C@H](c2ccccc2C2=CCCCC2)[C@@H](CO)N1C(=O)C1CCOCC1,.,.,.,.,.,0
